Results: PMC4819696 (Febs Letters, 2016)
Entries after “also recorded” stand apart in the source; their conditions may differ. *: point of attachment. Biotin = O=C1N[C@H]2[C@H](CS[C@H]2CCCCC(=O)*)N1

Assays:
full‐length syntenin = target: T1, full‐length syntenin (Homo sapiens, UniProt O00560); test: Surface plasmon resonance; assay type: binding; details: used as reference channel; 10 mM HEPES, 150 mM NaCl, 0.005% Tween20, pH 7.4
T1 sequence (O00560 1-298): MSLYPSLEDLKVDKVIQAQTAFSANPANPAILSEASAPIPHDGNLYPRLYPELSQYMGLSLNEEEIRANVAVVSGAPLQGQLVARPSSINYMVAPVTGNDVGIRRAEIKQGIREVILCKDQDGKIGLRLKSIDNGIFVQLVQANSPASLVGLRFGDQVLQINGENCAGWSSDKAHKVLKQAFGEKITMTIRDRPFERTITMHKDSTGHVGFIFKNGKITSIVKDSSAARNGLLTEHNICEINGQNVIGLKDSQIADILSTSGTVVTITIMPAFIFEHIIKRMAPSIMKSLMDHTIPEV

syntenin PDZ1‐2 = test: Clonal phage ELISA against PDZ1‐2; assay type: binding; details: clonal ELISA against the baits PDZ1, PDZ2 or PDZ1‐2
How it was run: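 Syntenin PDZ1‑2 (107–275), PDZ1 (107–199) and PDZ2 (198–275) were expressed in E. coli ER2566 and purified by nickel affinity. Clones came from five rounds of selection of M13 gene‑8 libraries (random C‑terminal heptamers or internal dodecamers) on immobilized PDZ1‑2, with PBS/0.05% Tween 20 washes. Clones binding PDZ1‑2 but not control GST were sequenced, then each was tested by phage ELISA against immobilized PDZ1‑2, PDZ1 and PDZ2.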

syntenin = test: Co-immunoprecipitation of endogenous nectin-1 and syntenin in MCF‐7 cells; assay type: cell-based; details: IP with nectin‐1 specific antibody, immunoblot with anti‐syntenin antibody
C‐terminus of nectin‐1 = assay type: binding; details: bait C‐terminus of nectin‐1
How it was run: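 Bait was transformed into MaV203 yeast, followed by 100 μg human fetal brain cDNA library in pEXP‑AD502. About 5 × 10^5 transformants were plated on medium lacking Trp/Leu/His with 20 mM 3‑amino‑1,2,4‑triazole, 30 °C, 5 days. Positives were checked on uracil and β‑galactosidase reporters, PCR‑amplified and retested in fresh bait yeast. Multi‑product colonies were discarded. Inserts were sequenced and in‑frame GAL4AD clones kept.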

nectin‐1 = assay type: cell-based; details: freshly plated MCF‐7 cells, fibronectin-coated coverslips, 5 h
[1] = target: T2, full-length syntenin (SPR analyte) (UniProt O00560 1-298); test: SPR
T2 sequence (looked up): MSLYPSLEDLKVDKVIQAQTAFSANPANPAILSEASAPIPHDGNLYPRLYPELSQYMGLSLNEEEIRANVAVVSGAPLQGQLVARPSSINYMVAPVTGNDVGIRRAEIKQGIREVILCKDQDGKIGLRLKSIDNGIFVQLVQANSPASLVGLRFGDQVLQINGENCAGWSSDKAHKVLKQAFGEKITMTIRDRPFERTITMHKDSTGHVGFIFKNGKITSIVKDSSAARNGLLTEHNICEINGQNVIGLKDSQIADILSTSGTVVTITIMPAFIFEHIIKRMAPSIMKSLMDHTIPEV

## Biot‐RMRKKDEGSYDLGERKPSSAAYQKAPTKEFpYA‐COOH
full‐length syntenin
  binding to syntenin by SPR (in words): nonbinding

## SHWTIDI
Syntenin PDZ1‐2
  binding in clonal phage ELISA (in words): both PDZ domains are necessary for binding to this peptide

## YYWAATGENVYS
Syntenin PDZ1‐2
  binding in clonal phage ELISA (in words): loss of binding in phage ELISAs

B1: nectin‐1: cell adhesion protein PVRL1, also called nectin-1 (protein)
chain: QVVQVNDSMYGFIGTDVVLHCSFANPLPSVKITQVTWQKSTNGSKQNVAIYNPSMGVSVLAPYRERVEFLRPSFTDGTIRLSRLELEDEGVYICEFATFPTGNRESQLNLTVMAKPTNWIEGTQAVLRAKKGQDDKVLVATCTSANGKPPSVVSWETRLKGEAEYQEIRNPNGTVTVISRYRLVPSREAHQQSLACIVNYHMDRFKESLTLNVQYEPEVTIEGFDGNWYLQRMDVKLTCKADANPPATEYHWTTLNGSLPKGVEAQNRTLFFKGPINYSLAGTYICEATNPIGTRSGQVEVNITEFPYTPSPPEHGRRAGPVPTAIIGGVAGSILLVLIVVGGIVVALRRRRHTFKGDYSTKKHVYGNGYSKAGIPQHHPPMAQNLQYPDDSDDEKKAGPLGGSSYEEEEEEEEGGGGGERKVGGPHPKYDEDAKRPYFTVDEAEARQDGYGDRTLGYQYDPEQLDLAENMVSQNDGSFISKKEWYV
syntenin
  co-IP of endogenous proteins (in words): confirmed an interaction between the endogenous proteins

B2: syntenin: small adaptor protein with PDZ1-2 tandem (protein)
chain: MSLYPSLEDLKVDKVIQAQTAFSANPANPAILSEASAPIPHDGNLYPRLYPELSQYMGLSLNEEEIRANVAVVSGAPLQGQLVARPSSINYMVAPVTGNDVGIRRAEIKQGIREVILCKDQDGKIGLRLKSIDNGIFVQLVQANSPASLVGLRFGDQVLQINGENCAGWSSDKAHKVLKQAFGEKITMTIRDRPFERTITMHKDSTGHVGFIFKNGKITSIVKDSSAARNGLLTEHNICEINGQNVIGLKDSQIADILSTSGTVVTITIMPAFIFEHIIKRMAPSIMKSLMDHTIPEV
modifications: left off: GAL4AD, end not stated, kept
C‐terminus of nectin‐1
  Y2H preference (in words): preferred nectin‐1 binder; also recorded: favored ligand of the C‐terminus of nectin‐1
nectin‐1
  colocalization (in words): colocalizes with nectin‐1 at the sites of cell–cell contacts

B3: N-terminal biotinylated nectin-1 C-terminal peptide (peptide)
peptide: Biotin-AENMVSQNDGSFISKKEWYV-OH
SMILES: CC[C@H](C)[C@H](NC(=O)[C@H](Cc1ccccc1)NC(=O)[C@H](CO)NC(=O)CNC(=O)[C@H](CC(=O)O)NC(=O)[C@H](CC(N)=O)NC(=O)[C@H](CCC(N)=O)NC(=O)[C@H](CO)NC(=O)[C@@H](NC(=O)[C@H](CCSC)NC(=O)[C@H](CC(N)=O)NC(=O)[C@H](CCC(=O)O)NC(=O)[C@H](C)NC(=O)CCCC[C@@H]1SC[C@@H]2NC(=O)N[C@@H]21)C(C)C)C(=O)N[C@@H](CO)C(=O)N[C@@H](CCCCN)C(=O)N[C@@H](CCCCN)C(=O)N[C@@H](CCC(=O)O)C(=O)N[C@@H](Cc1c[nH]c2ccccc12)C(=O)N[C@@H](Cc1ccc(O)cc1)C(=O)N[C@H](C(=O)O)C(C)C
[1]
  Kd: 14 µM
